Measurements published in ChEMBL document CHEMBL3784941, “Rational Design, Synthesis, and Preliminary Structure-Activity Relationships of α-Substituted-2-Phenylcyclopropane Carboxylic Acids as Inhibitors of Salmonella typhimurium O-Acetylserine Sulfhydrylase” (J Med Chem, 2016).
Activity calls are given as the source filed them. The rule behind the calls is not given here.

Assays:
[1] = Binding affinity to recombinant Salmonella typhimurium His6-tagged OASS-A expressed in Escherichia coli by fluorimetric titration method; design: species or system Salmonella enterica subsp. enterica serovar Typhimurium
Outline: (§1)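 OASS coenzyme fluorescence titrated with ligand. Conditions were 0.5−1.0 μM enzyme in 100 mM Hepes, pH 7.0, at 20 °C. Excitation was at 412 nm and the emission spectra were recorded. Intensity at 500 nm, minus the ligand-free signal, was fitted to a single-site binding isotherm to give Kdiss.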

[2] = Binding affinity to recombinant Salmonella typhimurium His10-tagged OASS-B expressed in Escherichia coli by fluorimetric titration method; design: species or system Salmonella enterica subsp. enterica serovar Typhimurium; outline: as §1
[3] = Inhibition of recombinant Salmonella typhimurium His6-tagged OASS-A expressed in Escherichia coli using OAS as substrate by discontinuous assay; design: species or system Salmonella enterica subsp. enterica serovar Typhimurium
[4] = Inhibition of recombinant Salmonella typhimurium His10-tagged OASS-B expressed in Escherichia coli using OAS as substrate by discontinuous assay; design: species or system Salmonella enterica subsp. enterica serovar Typhimurium
[5] = Solubility in 100 mM HEPES buffer at pH 7 containing 1% DMSO at >20 uM at 20 degC; type: physicochemical
[6] = test system: Salmonella enterica subsp. enterica serovar Typhimurium; test: Binding affinity to recombinant Salmonella typhimurium His6-tagged OASS-A expressed in Escherichia coli at <20 uM by fluorimetric titration method; outline: as §1

Row | Compound | Kd [1] [µM] | Kd [2] [µM] | IC50 [3] [µM] | IC50 [4] [µM] | solubility [5] | Activity [6]
1 | O=C(O)[C@H]1C[C@@H]1c1ccccc1 (relative stereo) | 9.2 | 148 |  |  |  | 
2 | Cc1ccc(C[C@]2(C(=O)O)C[C@@H]2c2ccccc2)cc1 | 81 | 121 |  |  |  | 
3 | O=C(O)[C@@]1(Cc2ccccc2)C[C@@H]1c1ccccc1 (racemic) | 0.2 | 4.1 |  |  |  | 
4 | O=C(O)[C@@]1(Cc2ccc(Cl)cc2)C[C@@H]1c1ccccc1 | 84 | 152 | 14 | 48 |  | 
5 | Cc1ccc(C[C@]2(C(=O)O)C[C@@H]2c2ccccc2)cc1 (racemic) | 0.077 | 1.2 |  |  |  | 
6 | CC[C@]1(C(=O)O)C[C@@H]1c1ccccc1 (racemic) | 15 | 720 |  |  |  | 
7 | CCOC(=O)[C@@]1(Cc2ccccc2)C[C@@H]1c1ccccc1 (relative stereo) |  |  |  |  | Insoluble | inactive
8 | O=C(O)[C@]1(Cc2ccc(Cl)cc2)C[C@H]1c1ccccc1 | 0.054 | 0.42 | 0.099 | 0.5 |  | 
9 | O=C(O)[C@@]1(CCc2ccccc2)C[C@@H]1c1ccccc1 (relative stereo) | 14 | 27 |  |  |  | 
10 | CC[C@@]1(C(=O)O)C[C@H]1c1ccccc1 | 12.1 | 860 |  |  |  | 
11 | O=C(O)[C@]1(Cc2ccccc2)C[C@H]1c1ccccc1 | 0.067 | 1.66 |  |  |  | 
12 | CC[C@]1(C(=O)O)C[C@@H]1c1ccccc1 | 1200 | > 2000 |  |  |  | 
13 | H-MNLNI-OH | 120 | 3000 |  |  |  | 
14 | O=C(O)[C@@]1(Cc2ccccc2)C[C@@H]1c1ccccc1 | 50 | 197 |  |  |  | 
15 | O=C(O)[C@@]1(Cc2ccc(Cl)cc2)C[C@@H]1c1ccccc1 (racemic) | 0.156 | 0.76 |  |  |  | 
16 | Cc1ccc(C[C@@]2(C(=O)O)C[C@H]2c2ccccc2)cc1 | 0.028 | 0.49 |  |  |  | 
